Screens deposited in PubChem by several laboratories.
An excerpt weighted towards active compounds, which were near 9.6% of everything screened.
HCT116 PTEN-null: growth suppressors of cells with PTEN tumor suppressor deletion | HCT116 PTEN-null viability, CellTiter-Glo, 60 h; hits give low values | viability, % at 10 µM | 1.2% of 140,000 active | AID 827;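 active means viability at or below a set limit, 4 SD under the median of all tested compounds, cut at about 3.7% in these data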;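 further: PTEN knockout HCT116 line with beta catenin targeted HCT116 as companion control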
PMI act hi M6P: PMI (human) activation, high substrate; coupled PMI enzyme assay, resazurin fluorescence, 20 min; hits give high values; 1 = untreated enzyme, 0 = substrate-free blank; activation factor at 20 µM; 0.34% of 190,000 active; AID 1216;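 active means activation factor of 2 or more at 20 µM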
Target sequence (P34949 whole entry, looked up): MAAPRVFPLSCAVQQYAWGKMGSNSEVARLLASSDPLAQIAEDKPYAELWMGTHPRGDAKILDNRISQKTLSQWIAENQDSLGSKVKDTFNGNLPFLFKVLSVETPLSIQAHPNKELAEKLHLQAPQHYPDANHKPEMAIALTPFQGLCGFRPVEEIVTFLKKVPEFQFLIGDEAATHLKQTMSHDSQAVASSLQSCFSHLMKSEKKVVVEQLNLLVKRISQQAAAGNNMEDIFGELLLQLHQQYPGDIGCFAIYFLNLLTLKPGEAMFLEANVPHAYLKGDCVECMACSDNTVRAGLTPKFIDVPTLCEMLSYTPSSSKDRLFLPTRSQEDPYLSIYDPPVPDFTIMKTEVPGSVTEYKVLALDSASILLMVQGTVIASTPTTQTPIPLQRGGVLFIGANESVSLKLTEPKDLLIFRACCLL
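Test system: Human PMI in coupled enzyme assay | Input: 15 ng/mL PMI | Medium: HEPES-buffered pH 7.4 with magnesium and detergent | Compound: One concentration, 20 µM, in 1% DMSO | Incubation: Enzyme reaction with compound 20 min at room temperature | Detection: Diaphorase-driven resazurin-to-resorufin fluorescence, excitation 544, emission 590 nm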
PMI activator: phosphomannose isomerase (human) activation. P34949. purified human PMI, coupled resazurin fluorescence, 20 min; hits give high values; 1 = vehicle control, 0 substrate-free wells. activation factor at 20 µM. 0.005% of 190,000 active;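 active means activation factor of 2 or more at 20 µM, relative to plate controls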
L major viab: Leishmania major promastigote growth inhibition | Leishmania major promastigotes, resazurin fluorescence viability | inhibition, % at 10 µM | 9% of 200,000 active | AID 1063; in the data active means inhibition above about 50%;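 further: promastigotes grown with compound for 44 hours at 28 °C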
HCT116 bCat-KO: beta-catenin-lacking colon tumor cell growth suppression | HCT116 beta-catenin knockout viability, CellTiter-Glo, 60 h; hits give low values | viability, % at 10 µM | 1.5% of 140,000 active | AID 818;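 active means viability at or under a set limit, the compound median less 4 SD, cut at about 6% in these data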;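 further: 0% = Hyamine 1622 control at 20 µM and 100% = untreated cell control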
* marks the source's active call; other numbers are inactive results.

`N/C(Cc1cccc2ccccc12)=N\OC(=O)Cc1cccs1` gave HCT116 PTEN-null 85.8, PMI act hi M6P 0.9, PMI activator 0.9, L major viab -5.8 and HCT116 bCat-KO 88.6.
`CSCCC1COC(c2cccs2)=N1` (stereo unspecified) gave PMI act hi M6P 0.9, PMI activator 1 and L major viab -0.4.
`c1ccc(OCCCCN2CCOCC2)cc1` gave HCT116 PTEN-null 111.5, PMI act hi M6P 1.1, PMI activator 1.1, L major viab 78.7* and HCT116 bCat-KO 104.1.
`CCOC(=O)c1cnc2c(OC)cccc2c1N1CCN(c2ccccn2)CC1` gave PMI act hi M6P 1, PMI activator 1 and L major viab 44.1.
Screening Cc1ccc2cc(CCNC(=O)CC(C)C)c(=O)[nH]c2c1 returned HCT116 PTEN-null 95.2, PMI act hi M6P 0.9, PMI activator 1, L major viab -4.9 and HCT116 bCat-KO 93.4.
Screening OC(CNc1ccccc1)COc1ccc(OCC(O)CNc2ccccc2)cc1 (stereo unspecified) returned HCT116 PTEN-null 1.6*, PMI act hi M6P 0.8, PMI activator 0.8, L major viab 65.9* and HCT116 bCat-KO 1.7*.
For Cc1ccc(S(=O)(=O)/N=C2/C=C(Sc3ncn[nH]3)C(=O)c3ccccc32)cc1 the results were HCT116 PTEN-null 66.8, PMI act hi M6P 0.1, PMI activator 0, L major viab 99.9* and HCT116 bCat-KO 31.2.
`O=C(COC(=O)CCC1CCCC1)Nc1ccc(Cl)cc1F` gave HCT116 PTEN-null 90.6, PMI act hi M6P 0.9, PMI activator 0.8, L major viab -6.4 and HCT116 bCat-KO 87.7.
CC(C)(C)NC(=O)CSc1nc2ccc(Nc3nc(N4CCOCC4)nc(N4CCOCC4)n3)cc2s1 was read as PMI act hi M6P 0.8, PMI activator 0.8 and L major viab 76.9*.
Cc1ccc(O)c(C(=O)c2cnc3c(c2)CN(C)C(=O)N3)c1 was read as HCT116 PTEN-null 43.9, PMI act hi M6P 1.1, PMI activator 1, L major viab 47.4 and HCT116 bCat-KO 47.2.
Screening Cc1cc(C)c(S(=O)(=O)NCC(=O)NCc2ccccn2)c(C)c1 returned PMI act hi M6P 1, PMI activator 1.1 and L major viab -1.6.
CCOc1ccccc1CN(Cc1ccco1)S(=O)(=O)c1ccc(-n2cnnn2)c(OC)c1 was read as HCT116 PTEN-null 25.0, PMI act hi M6P 0.9, PMI activator 0.8, L major viab 68.7* and HCT116 bCat-KO 33.1.
Screening CCC(C)(C)n1nnnc1C(c1ccncc1)N1CCC(Cc2ccccc2)CC1 (stereo unspecified) returned HCT116 PTEN-null 79.6, PMI act hi M6P 0.9, PMI activator 0.9, L major viab 90.7* and HCT116 bCat-KO 93.9.
For COc1ccc(NC2=Nc3ccccc3N3C2=Nc2c(c(C)nn2-c2ccc(C)cc2)C3c2cccnc2)cc1 (stereo unspecified) the results were HCT116 PTEN-null 38.3, PMI act hi M6P 0.9, PMI activator 0.8, L major viab 3.3 and HCT116 bCat-KO 60.1.
For CCOC(=O)C(=O)c1csc(NC(=O)COc2ccc(N(C)S(=O)(=O)c3ccc(F)cc3)cc2)n1 the results were HCT116 PTEN-null 99.5, PMI act hi M6P 0.9, PMI activator 0.8, L major viab -10.5 and HCT116 bCat-KO 93.2.
Cc1ccc(-c2cc(C(F)F)n3ncc(C(=O)N4CCN5CCCC5C4)c3n2)cc1 (stereo unspecified) was read as HCT116 PTEN-null 65.8, PMI act hi M6P 1, PMI activator 1, L major viab 55.2* and HCT116 bCat-KO 77.4.
`CN1CCN(C2=Cc3ccc(Cl)cc3Sc3ccc(F)cc32)CC1` gave HCT116 PTEN-null 6.5, PMI act hi M6P 0.9, PMI activator 0.9, L major viab 95.4* and HCT116 bCat-KO 10.1.
For CC(C)C(C)(C#N)NC(=O)CSc1nc(C2CCCCC2)n(-c2ccccc2)n1 (stereo unspecified) the results were HCT116 PTEN-null 72.0, PMI act hi M6P 1, PMI activator 1, L major viab 80.4* and HCT116 bCat-KO 83.5.
For CCN1CCn2c3c(c4cc(Cl)ccc42)CCCC31 (stereo unspecified) the results were HCT116 PTEN-null 73.7, PMI act hi M6P 0.7, PMI activator 0.9, L major viab 54.4* and HCT116 bCat-KO 76.7.
For CCCN(S(=O)(=O)c1ccc(OCC)cc1)S(=O)(=O)c1cccs1 the results were HCT116 PTEN-null 82.8, PMI act hi M6P 0.8, PMI activator 0.7, L major viab 0.8 and HCT116 bCat-KO 99.6.
Cc1cc(NCCN2CCOCC2)n2ncc(-c3ccccc3)c2n1 was read as HCT116 PTEN-null 79.6, PMI act hi M6P 1, PMI activator 1.1, L major viab 6.1 and HCT116 bCat-KO 74.9.
Cc1ccccc1-n1c(C)nnc1SCc1cc(=O)oc2ccc3ccccc3c12 was read as HCT116 PTEN-null 93.8, PMI act hi M6P 1, PMI activator 1.1, L major viab 48.6 and HCT116 bCat-KO 98.5.
Cc1ccc2nc(NC(=O)CCCc3nc4ccccc4s3)sc2c1 was read as PMI act hi M6P 1, PMI activator 0.9, L major viab 90.5* and HCT116 bCat-KO 101.6.
For CC(C)CNC(=O)c1cccc(NC(=O)Cc2ccc(Br)cc2)c1 the results were HCT116 PTEN-null 93.4, PMI act hi M6P 1, PMI activator 1, L major viab -0.4 and HCT116 bCat-KO 88.3.
Screening O=C(/C(=C/O)N=Nc1ccccc1)c1cccs1 returned PMI act hi M6P 0.9, PMI activator 0.8 and L major viab 83.5*.
`Cc1cc(C(=O)N/N=C/C=C/c2cccc([N+](=O)[O-])c2)n[nH]1` gave PMI act hi M6P 1.1, PMI activator 1 and L major viab 56.9*.
For CC1(C)CC(=O)c2c(oc3ccc(NS(=O)(=O)c4cccc5cccnc45)cc23)C1 the results were PMI act hi M6P 0.9, PMI activator 0.8 and L major viab 13.6.
`Cc1cc(C)c2c(=O)n(CC(=O)NCCCN3CCN(c4ccccc4F)CC3)sc2n1` gave HCT116 PTEN-null 1.8*, PMI act hi M6P 1.5, PMI activator 1.1, L major viab 7.0 and HCT116 bCat-KO 1.7*.
Nc1nnc(SCC(=O)NN2C(=O)NC3(CCCCC3)C2=O)s1 was read as HCT116 PTEN-null 96.5, PMI act hi M6P 1.1, PMI activator 1.1, L major viab 60.2* and HCT116 bCat-KO 106.3.
For COc1ccccc1-c1cc2nc(C)c(CCC(=O)NCc3ccco3)c(C)n2n1 the results were HCT116 PTEN-null 93.8, PMI act hi M6P 0.9, PMI activator 0.9, L major viab 0.5 and HCT116 bCat-KO 95.1.
For CC1CCCCN1CCCn1c(=S)[nH]c2ccccc2c1=O (stereo unspecified) the results were HCT116 PTEN-null 93.3, PMI act hi M6P 0.9, PMI activator 0.9, L major viab 7.0 and HCT116 bCat-KO 82.8.
CC(C)(C)OC(=O)COc1cc(OCC(=O)OC(C)(C)C)c2c(=O)cc(-c3ccccc3)oc2c1 was read as HCT116 PTEN-null 1.7*, PMI act hi M6P 0.9, PMI activator 0.8, L major viab 50.3* and HCT116 bCat-KO 1.5*.
